Test results published in ChEMBL document CHEMBL2146371, “Biologically active dibenzofurans from Pilidiostigma glabrum, an endemic Australian Myrtaceae” (J Nat Prod, 2012).
Values after ≈ are worked out from the molar mass of the structure shown. Active and inactive are the calls of the source. No cut-off for these calls is given here.

How the values were obtained:
[1] = Antioxidant activity against AAPH-induced fluorescein peroxidation assessed as trolox equivalent measured every min for 35 mins by fluorimetric analysis; type: functional
Procedure, shortened: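 ORAC: samples were diluted from 20 mg/mL DMSO stock into 75 mM phosphate buffer (pH 7.4), then 2-fold serially, with each tested at two concentrations. Reaction used fluorescein (10 μL, 5 μM) and AAPH (170 μL, 20 mM). Fluorescence was read every minute for 35 min at 37 °C. Values come from a Trolox standard curve (12.5–100 μM) of net AUC and are given as μmol TE/g. Quadruplicate.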

Staphylococcus aureus [2] = assay: Antibacterial activity against Staphylococcus aureus ATCC 29213 after overnight incubation by broth microdilution method; type: functional
Procedure, shortened: (§1)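 Broth microdilution (CLSI M7A7, modified) in tryptone soya broth with 0.025 g/mL glucose, replacing Mueller-Hinton. Compounds were 2-fold serially diluted in TSB containing 2% DMSO. Inoculum came from a 0.5 McFarland suspension diluted 1:100, giving about 5 × 10^5 cfu in 100 μL. Plates were incubated overnight at 37 °C. MIC = lowest concentration with no growth visible to the unaided eye.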

Staphylococcus aureus [3] = assay: Antibacterial activity against Staphylococcus aureus ATCC 29213 incubated overnight followed by compound transfer to TSB medium measured after overnight incubation by cell counting; type: functional
Staphylococcus aureus [4] = assay: Antibacterial activity against Staphylococcus aureus ATCC 25923 after overnight incubation by broth microdilution method; type: functional; procedure, shortened: as §1
Staphylococcus aureus [5] = assay: Antibacterial activity against Staphylococcus aureus ATCC 25923 incubated overnight followed by compound transfer to TSB medium measured after overnight incubation by cell counting; type: functional
[6] = tested on: Staphylococcus epidermidis; assay: Antibacterial activity against Staphylococcus epidermidis ATCC 35984 after overnight incubation by broth microdilution method; type: functional; procedure, shortened: as §1
[7] = tested on: Staphylococcus epidermidis; assay: Antibacterial activity against Staphylococcus epidermidis ATCC 35984 incubated overnight followed by compound transfer to TSB medium measured after overnight incubation by cell counting; type: functional
Escherichia coli = assay: Antibacterial activity against Escherichia coli ATCC 25922 after overnight incubation by broth microdilution method; type: functional; procedure, shortened: as §1
RAW264.7 [8] = assay: Antiinflammatory activity in mouse RAW264.7 cells assessed as inhibition of LPS-induced nitric oxide production incubated for 1 hr prior to LPS-challenge measured after 20 hrs by Griess method; type: functional, cell-based
Procedure, shortened: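 RAW264 cells (10^6 cells/mL, 120 μL/well) were pre-incubated for 20 h. Compounds in DMSO, diluted 20-fold in medium, were added for 1 h. LPS (10 μL of 10 μg/mL) was then added and incubation continued for 20 h. Nitrite was measured by Griess reagent (23 °C, 20 min, A550) against 0–100 μM standards. Triplicate; expressed as a percentage of solvent control.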

RAW264.7 [9] = assay: Antiinflammatory activity in mouse RAW264.7 cells assessed as inhibition of LPS-induced TNFalpha production incubated for 1 hr prior to LPS-challenge measured after 20 hrs by immunoassay; type: functional, cell-based
Procedure, shortened: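 TNF-α was measured by mouse ELISA kit in the same LPS-stimulated RAW264 supernatants as the nitrite assay. Compounds were added 1 h before LPS (10 μL of 10 μg/mL), followed by 20 h incubation.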

[10] = Antiinflammatory activity in Swiss albino mouse 3T3 cells assessed as inhibition of calcium ionophore A23187-induced PGE2 synthesis incubated for 3 hrs prior to calcium ionophore A23187-challenge measured after 15 mins by enzyme immunoassay; type: functional, cell-based; settings: NIH3T3
Procedure, shortened: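 3T3 cells were seeded at 27 × 10^3/well in phenol-red-free DMEM with 5% FBS and 5% newborn calf serum, then left to attach overnight. Compounds in DMSO (0.5% final) were added for 3 h at 37 °C. A23187 (0.5 mM, 10 μL/well) was then added for 15 min. Supernatant was diluted 81-fold and PGE2 measured by EIA. Triplicate; percent inhibition relative to DMSO control.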

[11] = Cytotoxicity against mouse RAW264.7 cells after 24 hrs by ATPlite assay; type: cell-based; settings: read-out: ED50
Procedure, shortened: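 RAW264 cells were plated at 30 000/well in DMEM with 10% FBS. Compounds were tested at six concentrations from DMSO stocks diluted 20-fold in medium, for 24 h at 37 °C, 5% CO2. Cellular ATP was read by ATPlite luminescence. Triplicate; ED50 with 95% CI from curve fitting.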

[12] = Cytotoxicity against Swiss albino mouse 3T3 cells; type: cell-based, NIH3T3; settings: read-out: ED50 (the source's name)
RAW264.7 [13] = assay: Selectivity index, ratio of cytotoxic ED50 for mouse RAW264.7 cells to IC50 for LPS-induced nitric oxide synthesis in mouse RAW264.7 cells; type: functional
Procedure, shortened: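 Selectivity index = RAW264 cytotoxicity ED50 (24 h ATPlite) divided by IC50 for inhibition of LPS-induced nitrite production in RAW264 cells.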

NIH3T3 = assay: Selectivity index, ratio of cytotoxic ED50 for Swiss albino mouse 3T3 cells to IC50 for calcium ionophore A23187-induced PGE2 synthesis in Swiss albino mouse 3T3 cells; type: functional
Pseudomonas aeruginosa = assay: Antibacterial activity against Pseudomonas aeruginosa ATCC 27853 after overnight incubation by broth microdilution method; type: functional; procedure, shortened: as §1

Row | SMILES | MIC (Staphylococcus aureus [2]) [µM] | MIC (Staphylococcus aureus [4]) [µM] | MIC [6] [µM] | MIC (Escherichia coli) | IC50 (RAW264.7 [8]) [µM] | IC50 [10] [µM] | MIC (Pseudomonas aeruginosa) | Activity [1] [µmol/g] | MBC (Staphylococcus aureus [3]) [µM] | MBC (Staphylococcus aureus [5]) [µM] | MBC [7] [µM] | inhibition (RAW264.7 [8]) | inhibition (RAW264.7 [9]) | CC50 at 24 h [11] [µM] | CC50 [12] [µM] | Selectivity Index (RAW264.7 [13]) | Selectivity Index (NIH3T3)
1 | Oc1cc(O)c2c(c1)O[C@H](c1ccc(O)c(O)c1)[C@H](O)C2 | – | – | – | – | – | – | – | 29200 | – | – | – | – | – | – | – | – | –
2 | CC[C@H](C)C(=O)c1c(O)c(C)c(O)c2c1oc1c(C(=O)C(C)C)c(O)c(C)c(O)c12 | 12.1 (≈ 5.01 µg/mL) | 6 (≈ 2.49 µg/mL) | 6 (≈ 2.49 µg/mL) | inactive | 4.4 | > 200 | – | 6280 | 24.1 (≈ 9.99 µg/mL) | 24.1 (≈ 9.99 µg/mL) | 6 (≈ 2.49 µg/mL) | Dose-dependent effect | inactive | 17.6 | 22.3 | 4 | –
3 | Cc1c(O)c(C(=O)C(C)C)c2oc3c(C(=O)C(C)C)c(O)c(C)c(O)c3c2c1O | 26.5 (≈ 10.6 µg/mL) | 13.2 (≈ 5.29 µg/mL) | 13.2 (≈ 5.29 µg/mL) | inactive | 89 | > 200 | inactive | 609 | 26.5 (≈ 10.6 µg/mL) | 26.5 (≈ 10.6 µg/mL) | 13.2 (≈ 5.29 µg/mL) | – | inactive | 142 | 44 | 1.6 | –
4 | CC[C@H](C)C(=O)c1c(O)c(C)c2oc3c(C)c(O)c(C(=O)CC(C)C)c(O)c3c2c1O [RHODOMYRTOXIN C] | 7.2 (≈ 3.09 µg/mL) | 0.9 (≈ 0.386 µg/mL) | 1.9 (≈ 0.814 µg/mL) | inactive | 1.2 | 3.4 | – | 1010 | 7.2 (≈ 3.09 µg/mL) | 0.9 (≈ 0.386 µg/mL) | 1.9 (≈ 0.814 µg/mL) | Dose-dependent effect | inactive | 1.4 | 7 | 1.17 | 2.06

Now from value to compound, other results behind:

Row | MIC (Staphylococcus aureus [2]) [µM] | MIC (Staphylococcus aureus [4]) [µM] | MIC [6] [µM] | MIC (Escherichia coli) | IC50 (RAW264.7 [8]) [µM] | IC50 [10] [µM] | MIC (Pseudomonas aeruginosa) | SMILES | Activity [1] [µmol/g] | MBC (Staphylococcus aureus [3]) [µM] | MBC (Staphylococcus aureus [5]) [µM] | MBC [7] [µM] | inhibition (RAW264.7 [8]) | inhibition (RAW264.7 [9]) | CC50 at 24 h [11] [µM] | CC50 [12] [µM] | Selectivity Index (RAW264.7 [13]) | Selectivity Index (NIH3T3)
5 | 3.9 (≈ 1.62 µg/mL) | 0.5 (≈ 0.207 µg/mL) | 1.9 (≈ 0.787 µg/mL) | inactive | 0.6 | 6 | – | CC[C@H](C)C(=O)c1c(O)c(C)c2oc3c(C)c(O)c(C(=O)C(C)C)c(O)c3c2c1O | 2580 | 3.9 (≈ 1.62 µg/mL) | 1.9 (≈ 0.787 µg/mL) | 3.9 (≈ 1.62 µg/mL) | Dose-dependent effect | inactive | 6.5 | 9.4 | 10.83 | 1.57
6 | 7.2 (≈ 3.09 µg/mL) | 3.7 (≈ 1.59 µg/mL) | 3.7 (≈ 1.59 µg/mL) | inactive | 5 | > 200 | – | CC[C@H](C)C(=O)c1c(O)c(C)c(O)c2c1oc1c(C(=O)[C@@H](C)CC)c(O)c(C)c(O)c12 | 3640 | 14.7 (≈ 6.3 µg/mL) | 3.7 (≈ 1.59 µg/mL) | 3.7 (≈ 1.59 µg/mL) | Dose-dependent effect | inactive | 6.8 | 24.1 | 1.36 | –
7 | 2.7 (≈ 1.08 µg/mL) | 2.7 (≈ 1.08 µg/mL) | 2.7 (≈ 1.08 µg/mL) | inactive | 3.4 | 4.5 | inactive | Cc1c(O)c(C(=O)C(C)C)c(O)c2c1oc1c(C)c(O)c(C(=O)C(C)C)c(O)c12 | 1450 | 11.4 (≈ 4.56 µg/mL) | 5.7 (≈ 2.28 µg/mL) | 22.7 (≈ 9.09 µg/mL) | Dose-dependent effect | inactive | 12 | 15.3 | 3.53 | 3.4
8 | < 0.53 | < 0.53 | < 0.53 | < 0.53 µM | – | – | < 0.53 µM | C[C@H]1COc2c(N3CCN(C)CC3)c(F)cc3c(=O)c(C(=O)O)cn1c23 [LEVOFLOXACIN] | – | – | – | – | – | – | – | – | – | –
